Bioassay records: PubChem BioAssay, several laboratories
A selection: hits, their analogues and other compounds. The true share with any hit is near 1.9%.
Rin1 Abl inh – blocks binding of human Rin1 to Abl; 360,000 tested, 0.4% active; TR-FRET Rin1/Abl binding, biochemical; P00519+Q13671; inhibition, % at 7.35 µM; AID 588664; in the data active = inhibition above about 5%, passing the limit was not always enough
Target sequence (P00519 whole entry, looked up): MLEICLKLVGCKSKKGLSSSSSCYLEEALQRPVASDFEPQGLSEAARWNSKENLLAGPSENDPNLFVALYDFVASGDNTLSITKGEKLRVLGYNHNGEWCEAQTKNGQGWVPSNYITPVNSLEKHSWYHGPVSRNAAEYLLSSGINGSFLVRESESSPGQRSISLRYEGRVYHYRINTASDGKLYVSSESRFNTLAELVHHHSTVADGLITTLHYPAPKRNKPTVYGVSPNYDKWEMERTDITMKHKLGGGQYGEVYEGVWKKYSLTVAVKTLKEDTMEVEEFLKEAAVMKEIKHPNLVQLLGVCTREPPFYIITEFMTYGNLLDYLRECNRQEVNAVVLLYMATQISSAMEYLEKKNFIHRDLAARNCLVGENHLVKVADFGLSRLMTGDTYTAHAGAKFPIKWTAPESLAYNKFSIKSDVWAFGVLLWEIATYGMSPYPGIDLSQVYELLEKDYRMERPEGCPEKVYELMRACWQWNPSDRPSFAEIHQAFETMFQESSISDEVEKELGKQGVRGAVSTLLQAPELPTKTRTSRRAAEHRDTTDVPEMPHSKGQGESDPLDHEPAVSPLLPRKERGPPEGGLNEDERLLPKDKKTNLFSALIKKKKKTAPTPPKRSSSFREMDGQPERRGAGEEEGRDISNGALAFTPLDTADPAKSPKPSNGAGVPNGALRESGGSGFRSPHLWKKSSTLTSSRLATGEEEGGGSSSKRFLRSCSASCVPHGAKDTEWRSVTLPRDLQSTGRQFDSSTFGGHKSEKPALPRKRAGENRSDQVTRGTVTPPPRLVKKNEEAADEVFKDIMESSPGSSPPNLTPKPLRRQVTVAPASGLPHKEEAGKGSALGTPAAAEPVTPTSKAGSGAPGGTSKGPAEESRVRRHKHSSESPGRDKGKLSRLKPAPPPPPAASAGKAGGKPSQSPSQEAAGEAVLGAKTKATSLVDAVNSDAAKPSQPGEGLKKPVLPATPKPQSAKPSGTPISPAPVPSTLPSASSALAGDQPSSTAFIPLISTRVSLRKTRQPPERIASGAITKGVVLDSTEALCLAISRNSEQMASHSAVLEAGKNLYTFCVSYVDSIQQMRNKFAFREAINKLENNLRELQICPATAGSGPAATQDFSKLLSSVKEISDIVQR
Target sequence (Q13671 whole entry, looked up): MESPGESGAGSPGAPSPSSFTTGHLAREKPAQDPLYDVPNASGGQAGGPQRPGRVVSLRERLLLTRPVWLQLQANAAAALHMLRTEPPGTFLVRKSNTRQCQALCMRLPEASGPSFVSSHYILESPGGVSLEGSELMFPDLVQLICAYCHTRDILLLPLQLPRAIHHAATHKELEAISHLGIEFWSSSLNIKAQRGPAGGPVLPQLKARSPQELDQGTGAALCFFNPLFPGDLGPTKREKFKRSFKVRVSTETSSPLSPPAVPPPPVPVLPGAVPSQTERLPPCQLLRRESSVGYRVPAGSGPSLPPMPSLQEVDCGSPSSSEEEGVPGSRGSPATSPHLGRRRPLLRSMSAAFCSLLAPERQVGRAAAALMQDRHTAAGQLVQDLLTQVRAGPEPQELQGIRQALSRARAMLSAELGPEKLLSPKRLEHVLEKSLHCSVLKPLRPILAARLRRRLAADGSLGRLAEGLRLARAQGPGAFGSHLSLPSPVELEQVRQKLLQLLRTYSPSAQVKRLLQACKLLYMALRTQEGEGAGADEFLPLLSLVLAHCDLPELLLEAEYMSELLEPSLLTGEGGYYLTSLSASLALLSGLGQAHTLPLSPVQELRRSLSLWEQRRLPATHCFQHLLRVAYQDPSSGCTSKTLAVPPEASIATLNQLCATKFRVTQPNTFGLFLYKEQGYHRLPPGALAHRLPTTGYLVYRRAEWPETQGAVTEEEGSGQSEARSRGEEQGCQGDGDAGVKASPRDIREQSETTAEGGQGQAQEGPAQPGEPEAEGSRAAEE
ABHD5-PLIN5 inh – blocks binding of human ABHD5 to perilipin-5 | AID 602281 | inhibition, % at 4 µM | 360,000 tested, 0.78% active | Q00G26+Q8WTS1 | Split G. princeps luciferase complementation, luminescence, 4 h;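 active = inhibition above the mean inhibition across every tested compound plus 3 SD, cut at about 22% in these data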;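 note: 0% = DMSO only wells and the 100% control is not disclosed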
NadD block – NadD (S. aureus) enzyme inhibition; 360,000 tested, 0.78% active; purified NadD enzyme, colorimetric absorbance read-out; AID 602399; inhibition, % at 20 µM; in the data active = inhibition above about 26%
Rpn11 inh – blocks the human proteasome subunit Rpn11; O00487; human 26S proteasome, Ub4-pepOG fluorescence polarization; 20S core pre-blocked with epoxomicin; inhibition, % at 20 µM; 360,000 tested, 0.59% active; AID 588493;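 active = inhibition at 20 µM, scaled to each plate's controls, above about 33%, limit read from the data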
Xi reactivation – activators of X-chromosome reactivation in mouse fibroblasts; XiGFP mouse fibroblasts, % GFP-positive cells imaging, 3 d; cells co-treated with 5-aza-dC sensitizer; scaled so ellipticine positive control = 100%; activation, % at 7.58 µM; 360,000 tested, 0.055% active;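 active = mean normalized replicate activation at least 10% and every replicate at or above 10%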;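 note: 0% = median of on-plate neutral control wells and 100% = ellipticine 6 µM median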
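System: XiGFP fibroblasts, SV40-immortalized. Medium: DMEM plus 5-aza-dC sensitizer. Doses: single point. Timing: 3 d treatment, 15 min room-temperature fixation. Control set: ellipticine 6 µM.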
Rin1 Abl conf – confirmation of inhibitors of human Rin1-Abl interaction; shares compounds with Rin1 Abl inh; AID 602124; TR-FRET Rin1-Abl binding, purified proteins; inhibition, % at 7.35 µM; 1,300 tested, 49% active
GFP quencher – GFP fluorescence interference artifact; 1,300 tested, 8.5% active; inhibitors/quenchers counterscreen; shares compounds with Rin1 Abl inh; inhibition, % at 6.75 µM;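 note: ABL1-eGFP fusion protein alone without its partner RIN1-SBP; 0% = protein with vehicle and 100% = wells lacking protein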
GFP quench dose – counter-screen for Rin1-Abl inhibitors: GFP quenchers, dose response. AID 602182. shares compounds with Rin1 Abl inh. GFP fluorescence interference/quenching counterscreen. 230 tested, under 10 active. IC50, µM; call rule not given here;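 note: ABL1-eGFP fusion protein alone without its RIN1 binding partner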
ABHD5-PLIN5 conf – confirmation of human ABHD5-PLIN5 interaction inhibitors. shares compounds with ABHD5-PLIN5 inh. biochemical ABHD5-PLIN5 interaction, luminescence. inhibition, % at 4 µM. 2,200 tested, 67% active; in the data active = inhibition above about 23%;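 note: 0% = DMSO vehicle wells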
HNF4 split-luc – active in HNF4 split-luciferase counter-screen for ABHD5-PLIN5 inhibitors; AID 651674; shares compounds with ABHD5-PLIN5 inh; HNF4 dimerization, luminescence, biochemical; 2,200 tested, 77% active; inhibition, % at 4 µM;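 active = mean inhibition across replicate wells exceeding the computed hit threshold, cut at about 13% in these data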;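 note: light from luciferase halves that rejoin when HNF4 fusion proteins dimerize; 0% = DMSO only wells and the 100% control is not given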
NadD conf – NadD (S. aureus) inhibition, single concentration confirmation | shares compounds with NadD block | purified S. aureus NadD, colorimetric enzyme assay | inhibition, % at 20 µM | 2,000 tested, 13% active | AID 624309; in the data active = inhibition mostly above about 42%, no sharp cut-off; inactive = mostly below about 42%
Starred values were filed as active, the others as inactive; / = no result shown. Cut-off read from the data, not from the text of the source, unless noted: active = inhibition above about 6.5%; inactive = the rest.

SMILES	Rin1 Abl inh	ABHD5-PLIN5 inh	NadD block	Rpn11 inh	Xi reactivation	Rin1 Abl conf	GFP quencher	ABHD5-PLIN5 conf	HNF4 split-luc	others
COc1ccc(-c2cnc3c(c2)C(=O)N([C@@H](C)CO)C[C@H](C)[C@@H](CN(C)Cc2ccccc2)O3)cc1	/	/	/	/	0.1	/	/	/	/
COC(=O)C1=C(C(=O)OC)[C@]2([C@@H]3CC=CCN[C@@H](Cc4ccccc4)C(=O)N3Cc3ccccc3)C=C[C@H]1O2	3.3	-4.4	6.5	4.2	0.0	/	/	/	/
O=S(=O)(Nc1c(S(=O)(=O)c2ccccc2)c2nc3ccccc3nc2n1C1CCCCC1)c1ccccc1	9.8*	-23.1	31.8*	24.3	-0.1	-3.8	0.1	/	/	NadD conf=48.5*
CC1CC(C)CN(C(=O)c2ccncc2)C1 (stereo unspecified)	-4.6	7.2	6.7	-0.2	/	/	/	/	/
COc1ccc2c3c(n(C)c2c1)[C@@H](CO)N(Cc1cccnc1)CC31CN(Cc2cccnc2)C1	/	/	/	/	0.1	/	/	/	/
COc1cc2c(cc1OC)C(=O)C(Br)CC2 (stereo unspecified)	0.6	82.4*	24.9	18.7	/	/	/	5.4	15.6*
Cc1cc2nc(-c3cccc(Br)c3)c(Cc3ccccc3)n2c(C)c1Br	3.9	28.3*	12.2	23.8	0.0	/	/	32.2*	17.1*
Cc1noc(C)c1S(=O)(=O)N(C)C[C@H]1Oc2ccc(NC(=O)Nc3ccc4c(c3)OCO4)cc2C(=O)N([C@H](C)CO)C[C@@H]1C	/	/	/	/	1.4	/	/	/	/
O=[N+]([O-])c1ccc(Cl)c(-c2ccc(/C=N/n3cnnc3)o2)c1	-3.0	-1.1	0.9	-14.4	0.0	/	/	/	/
CCCCn1c(NC(=O)c2ccccc2)c(C#N)c2nc3ccccc3nc21	12.3*	-49.5	32.9*	/	/	6.0	1.5	/	/	NadD conf=42.7
Cc1ccc(C(=O)/C=C/c2ccc3c(c2)OCO3)o1	0.8	20.9	-0.6	2.4	/	/	/	/	/
COc1ccc(CCC(=O)Nc2c(-c3ccc(N(C)C)cc3)[nH][nH]c2=O)cc1	31.8*	86.4*	6.9	24.9	-0.1	39.6*	-1.5	21.8	79.1*	GFP quench dose=>67.5
CCC(C)n1c(NC(=O)c2ccccc2)c(C#N)c2nc3ccccc3nc21 (stereo unspecified)	13.5*	-36.6	40.8*	/	/	2.9	0.3	/	/	NadD conf=30.9
CC/C(=N\Nc1ccc([N+](=O)[O-])cc1)c1ccccc1	-2.5	2.6	-4.1	/	/	/	/	/	/
COc1ccc(C(C[N+](=O)[O-])c2c(C)cc3ccccn23)c(OC)c1 (stereo unspecified)	0.4	29.5*	14.8	7.1	0.1	/	/	44.9*	28.9*
CCN1CCN(c2cc(N3CCc4ccccc4C3)c(F)cc2[N+](=O)[O-])CC1	-10.1	25.8*	-9.1	-10.3	0.0	/	/	14.8	2.7
Cc1ccc(-c2[nH]c3cc(C(=O)NCCCn4ccnc4)ccc3c(=O)c2O)cc1	18.7*	-2.9	54.4*	2.2	0.0	10.7*	11.2*	/	/	NadD conf=19.1
COc1ccc(NC(=O)N(C)C[C@H]2Oc3c(NS(=O)(=O)c4ccccc4)cccc3C(=O)N([C@@H](C)CO)C[C@@H]2C)cc1	/	/	/	/	0.0	/	/	/	/
COc1ccc2c3c(n(C)c2c1)[C@@H](CO)N(C(=O)NC(C)C)CC31CN(C(=O)NC(C)C)C1	/	/	/	/	0.3	/	/	/	/
Cc1cccc(C(=O)NCCCn2ccnc2)c1C	-2.3	101.9*	-1.9	1.7	0.3	/	/	3.4	2.2
O=C(NCCCO)c1ccc2nc(-c3ccco3)c(-c3ccco3)nc2c1	11.2*	25.2*	11.2	-15.8	0.0	1.7	11.4*	67.1*	68.5*
CS(=O)(=O)N1CCN(c2ccc([N+](=O)[O-])c(NCc3ccccc3)c2)CC1	-6.1	2.0	-2.6	-10.4	/	/	/	/	/
